Assay results published in ChEMBL document CHEMBL3232993, “Design, synthesis, and structure-activity relationship of a novel series of GluN2C-selective potentiators” (J Med Chem, 2014).
Each block holds one compound with its values, some of them ahead of it. Calls of active or inactive are those of the source. The rule behind the calls is not given here.

Legend:
[1] = organism: Homo sapiens; experiment: Potentiation of recombinant nicotinic receptor (unknown origin)
[2] = target: T1, Glutamate NMDA receptor; Grin1/Grin2c (Rattus norvegicus) (UniProt P35439+Q00961); experiment: Potentiation of rat recombinant GluN1/GluN2C expressed in Xenopus laevis oocytes assessed as glycine-induced current response at 68 uM by two-electrode voltage clamp technique; format: cell-based
[3] = target: T1, Glutamate NMDA receptor; Grin1/Grin2c (Rattus norvegicus); experiment: Potentiation of rat recombinant GluN1/GluN2C expressed in Xenopus laevis oocytes assessed as glutamte/glycine-induced current response at 20 uM at 30 mV; format: cell-based
[4] = organism: Homo sapiens; experiment: Potentiation of recombinant GABA receptor (unknown origin)
[5] = organism: Homo sapiens; experiment: Potentiation of recombinant glycine receptor (unknown origin)
[6] = target: T1, Glutamate NMDA receptor; Grin1/Grin2c (Rattus norvegicus); experiment: Potentiation of rat recombinant GluN1/GluN2C expressed in Xenopus laevis oocytes assessed as increase in glutamate/glycine-induced current response at 100 uM by two-electrode voltage clamp technique relative to control; format: cell-based
In short: (§1)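 Two-electrode voltage clamp at −40 mV on Xenopus oocytes coexpressing GluN1 with GluN2A, 2B, 2C or 2D. […] Compounds came from 20 mM DMSO stocks, with 0.05–0.5% final DMSO. Some GluN2A oocytes were injected with K-BAPTA to limit current run-up. Recording solution was pH 7.4, 23 °C.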

[7] = organism: Homo sapiens; experiment: Potentiation of recombinant kainate receptor (unknown origin)
[8] = target: T1, Glutamate NMDA receptor; Grin1/Grin2c (Rattus norvegicus); experiment: Effect on rat recombinant GluN1/GluN2C expressed in Xenopus laevis oocytes assessed as reversal potential of glycine/glutamate-induced current response (reference value: -5.1 +/- 0.8 mV); format: cell-based
In short: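 Reversal potential of GluN1/GluN2C currents in cRNA-injected Xenopus oocytes by two-electrode voltage clamp. […] Recording solution was Ba²⁺-containing HEPES saline, pH 7.4, 23 °C.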

[9] = organism: Homo sapiens; experiment: Potentiation of recombinant serotonin receptor (unknown origin)
[10] = target: T1, Glutamate NMDA receptor; Grin1/Grin2c (Rattus norvegicus); experiment: Potentiation of rat recombinant GluN1/GluN2C expressed in Xenopus laevis oocytes assessed as increase in glutamate/glycine-induced current response at 30 uM by two-electrode voltage clamp technique relative to control; format: cell-based; in short: as §1
[11] = target: Glutamate receptor 1 (Rattus norvegicus) (UniProt P19490); experiment: Potentiation of recombinant homomeric GluA1 AMPA receptor (rat) at 30 uM relative to control
Glutamate receptor 1 (Rattus norvegicus), sequence (P19490 whole entry, looked up): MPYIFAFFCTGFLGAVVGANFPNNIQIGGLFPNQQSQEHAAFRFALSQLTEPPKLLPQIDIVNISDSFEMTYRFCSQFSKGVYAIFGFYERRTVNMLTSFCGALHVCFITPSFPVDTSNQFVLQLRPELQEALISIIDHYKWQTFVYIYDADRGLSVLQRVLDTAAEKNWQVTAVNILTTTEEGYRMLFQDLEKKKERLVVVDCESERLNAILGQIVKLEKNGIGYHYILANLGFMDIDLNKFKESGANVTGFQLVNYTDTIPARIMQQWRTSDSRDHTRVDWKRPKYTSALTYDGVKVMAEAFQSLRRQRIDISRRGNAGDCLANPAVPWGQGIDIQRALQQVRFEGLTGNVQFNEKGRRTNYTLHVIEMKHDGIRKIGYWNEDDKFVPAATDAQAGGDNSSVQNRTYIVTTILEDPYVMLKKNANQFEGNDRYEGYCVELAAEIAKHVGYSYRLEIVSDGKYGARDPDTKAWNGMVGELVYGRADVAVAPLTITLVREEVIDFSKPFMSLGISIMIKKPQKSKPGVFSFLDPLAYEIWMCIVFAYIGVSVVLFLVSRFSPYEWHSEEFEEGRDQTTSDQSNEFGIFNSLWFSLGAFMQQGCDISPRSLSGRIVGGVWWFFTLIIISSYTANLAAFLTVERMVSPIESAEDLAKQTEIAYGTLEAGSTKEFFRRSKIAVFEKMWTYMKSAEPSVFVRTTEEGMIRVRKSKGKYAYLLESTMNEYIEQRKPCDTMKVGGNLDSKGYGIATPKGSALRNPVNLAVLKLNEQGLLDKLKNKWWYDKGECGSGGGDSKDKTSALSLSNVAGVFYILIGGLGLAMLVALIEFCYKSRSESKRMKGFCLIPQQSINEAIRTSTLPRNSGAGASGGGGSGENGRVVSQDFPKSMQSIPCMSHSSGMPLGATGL

[12] = target: T1, Glutamate NMDA receptor; Grin1/Grin2c (Rattus norvegicus); experiment: Potentiation of rat recombinant GluN1/GluN2C expressed in Xenopus laevis oocytes assessed as glutamate-induced current response at 68 uM by two-electrode voltage clamp technique; format: cell-based
[13] = target: Glutamate receptor ionotropic, kainate 2 (Rattus norvegicus) (UniProt P42260); experiment: Potentiation of recombinant homomeric GluK2 receptor (rat) at 120 uM relative to control
Glutamate receptor ionotropic, kainate 2 (Rattus norvegicus), sequence (P42260 whole entry, looked up): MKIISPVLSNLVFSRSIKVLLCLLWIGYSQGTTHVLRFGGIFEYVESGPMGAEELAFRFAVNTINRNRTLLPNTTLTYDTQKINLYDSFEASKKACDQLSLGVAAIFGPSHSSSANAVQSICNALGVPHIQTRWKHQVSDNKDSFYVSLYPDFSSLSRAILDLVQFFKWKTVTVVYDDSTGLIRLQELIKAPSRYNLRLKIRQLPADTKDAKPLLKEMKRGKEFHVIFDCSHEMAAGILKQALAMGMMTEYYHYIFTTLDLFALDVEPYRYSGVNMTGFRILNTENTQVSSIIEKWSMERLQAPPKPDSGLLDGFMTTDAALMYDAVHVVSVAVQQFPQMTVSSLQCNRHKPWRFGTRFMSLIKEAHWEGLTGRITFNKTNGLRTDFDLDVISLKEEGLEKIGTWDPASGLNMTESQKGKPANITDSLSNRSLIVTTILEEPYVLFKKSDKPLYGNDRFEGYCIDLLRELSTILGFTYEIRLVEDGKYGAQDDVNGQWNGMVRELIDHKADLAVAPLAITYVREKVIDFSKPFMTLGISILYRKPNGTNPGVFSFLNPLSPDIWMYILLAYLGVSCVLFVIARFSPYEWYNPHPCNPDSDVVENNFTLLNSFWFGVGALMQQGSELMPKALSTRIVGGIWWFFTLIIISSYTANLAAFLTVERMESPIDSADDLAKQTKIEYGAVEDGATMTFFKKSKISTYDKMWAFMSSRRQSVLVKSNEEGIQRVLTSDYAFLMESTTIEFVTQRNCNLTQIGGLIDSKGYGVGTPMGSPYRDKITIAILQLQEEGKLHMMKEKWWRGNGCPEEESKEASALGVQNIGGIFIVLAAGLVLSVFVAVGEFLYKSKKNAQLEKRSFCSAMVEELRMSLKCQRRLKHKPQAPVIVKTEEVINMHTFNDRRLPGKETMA

[14] = target: T1, Glutamate NMDA receptor; Grin1/Grin2c (Rattus norvegicus); experiment: Potentiation of rat recombinant GluN1/GluN2C expressed in Xenopus laevis oocytes assessed as glutamte/glycine-induced current response at 20 uM at -40 mV; format: cell-based
[15] = target: T1, Glutamate NMDA receptor; Grin1/Grin2c (Rattus norvegicus); experiment: Agonist activity at rat recombinant GluN1/GluN2C expressed in Xenopus laevis oocytes by two-electrode voltage clamp technique relative to control; format: cell-based
[16] = organism: Homo sapiens; experiment: Potentiation of recombinant purinergic receptor (unknown origin)
[17] = target: Glutamate NMDA receptor; Grin1/Grin2a (Rattus norvegicus, UniProt P35439+Q00959); experiment: Inhibition of rat recombinant GluN1/GluN2A expressed in Xenopus laevis oocytes assessed as reduction in current response; format: cell-based
[18] = target: Glutamate NMDA receptor; Grin1/Grin2b (Rattus norvegicus, UniProt P35439+Q00960); experiment: Inhibition of rat recombinant GluN1/GluN2B expressed in Xenopus laevis oocytes assessed as reduction in current response; format: cell-based
[19] = target: Glutamate NMDA receptor; Grin1/Grin2b (Rattus norvegicus) (UniProt P35439+Q00960); experiment: Potentiation of rat recombinant GluN1/GluN2B expressed in Xenopus laevis oocytes assessed as increase in glutamate/glycine-induced current response at 30 uM by two-electrode voltage clamp technique relative to control; format: cell-based; in short: as §1
[20] = target: Ionotropic glutamate receptor NMDA 1/2D (Rattus norvegicus, UniProt P35439+Q62645); experiment: Inhibition of rat recombinant GluN1/GluN2D expressed in Xenopus laevis oocytes assessed as reduction in current response; format: cell-based
[21] = target: Ionotropic glutamate receptor NMDA 1/2D (Rattus norvegicus) (UniProt P35439+Q62645); experiment: Potentiation of rat recombinant GluN1/GluN2D expressed in Xenopus laevis oocytes assessed as increase in glutamate/glycine-induced current response at 30 uM by two-electrode voltage clamp technique relative to control; format: cell-based; in short: as §1
[22] = target: Glutamate NMDA receptor; Grin1/Grin2a (Rattus norvegicus) (UniProt P35439+Q00959); experiment: Potentiation of rat recombinant GluN1/GluN2A expressed in Xenopus laevis oocytes assessed as increase in glutamate/glycine-induced current response at 30 uM by two-electrode voltage clamp technique relative to control; format: cell-based; in short: as §1

Activity [1]: inactive | Activity [2]: inactive | Activity [3]: 180% | Activity [4]: inactive | Activity [5]: inactive | max activation [6]: 238% | Activity [7]: inactive | Activity [8]: -5 mV | Activity [9]: inactive | Activity [10]: 196% | max activation [10]: 275% | Activity [11]: 97% | Activity [12]: inactive | Activity [13]: 95% | Activity [14]: 202% | Activity [15]: inactive | Activity [16]: inactive
Structure (SMILES): COC(=O)c1ccc(C2C(C(C)=O)=C(O)C(=O)N2CCc2c[nH]c3ccccc23)cc1 (centres undefined)

IC50 [17]: 18 µM | IC50 [18]: 7.2 µM | Activity [19]: 20% | IC50 [20]: 5.7 µM | Activity [10]: 34% | Activity [21]: 18% | Activity [22]: 44%
Structure (SMILES): COC(=O)c1ccc(C2C(C(=O)c3ccncc3)=C(O)C(=O)N2CCc2cccc3ccccc23)cc1 (centres undefined)
